SUMO HTRF inh – inhibitors of in vitro SUMOylation cascade, primary screen, biochemical, HTRF, uHTS | AID 2006, 2009 | actives 0.36% (n = 290,000) | HTRF SUMOylation assay, SAE1/SAE2 + UBC9 | inhibition, % at 35 µM; in the data active = inhibition above about 50%, passing the limit was not always enough
UBC13 polyUb – UBC13 polyubiquitin chain formation inhibitors, primary screen, biochemical, TR-FRET, uHTS; actives 0.47% (n = 330,000); inhibition, % at 20 µM; in the data active = inhibition above about 45%, passing the limit was not always enough
PAD4 inh – human PAD4 inhibitors, primary screen, biochemical, fluorescence polarization, 1536-well format. Protein-arginine deiminase type-4 (Homo sapiens), Q9UM07. recombinant PAD4, RCA probe fluorescence polarization. inhibition, % at 6.36 µM. actives 0.41% (n = 330,000). AID 485272, 2010;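 active = percent inhibition above a cutoff equal to the mean of all tested compounds plus 3 SD, cut at about 15% in these data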;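 also: 0% = PAD4 with RCA probe and DMSO and 100% = probe without PAD4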
Apaf-1 inh – inhibitors of human Apaf-1 apoptosome, primary screen, biochemical, DEVD-Rh110 fluorescence, uHTS; inhibition, % at 20 µM; reconstituted apoptosome caspase-3 activity; Apoptotic protease-activating factor 1 (Homo sapiens), O14727; AID 489030, 2010; actives 0.71% (n = 330,000); active = inhibition of at least 40% at 20 µM;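 also: plate controls were DMSO wells for no effect and DEVD-CHO caspase inhibitor wells for full effect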
Target sequence (O14727 whole entry, looked up): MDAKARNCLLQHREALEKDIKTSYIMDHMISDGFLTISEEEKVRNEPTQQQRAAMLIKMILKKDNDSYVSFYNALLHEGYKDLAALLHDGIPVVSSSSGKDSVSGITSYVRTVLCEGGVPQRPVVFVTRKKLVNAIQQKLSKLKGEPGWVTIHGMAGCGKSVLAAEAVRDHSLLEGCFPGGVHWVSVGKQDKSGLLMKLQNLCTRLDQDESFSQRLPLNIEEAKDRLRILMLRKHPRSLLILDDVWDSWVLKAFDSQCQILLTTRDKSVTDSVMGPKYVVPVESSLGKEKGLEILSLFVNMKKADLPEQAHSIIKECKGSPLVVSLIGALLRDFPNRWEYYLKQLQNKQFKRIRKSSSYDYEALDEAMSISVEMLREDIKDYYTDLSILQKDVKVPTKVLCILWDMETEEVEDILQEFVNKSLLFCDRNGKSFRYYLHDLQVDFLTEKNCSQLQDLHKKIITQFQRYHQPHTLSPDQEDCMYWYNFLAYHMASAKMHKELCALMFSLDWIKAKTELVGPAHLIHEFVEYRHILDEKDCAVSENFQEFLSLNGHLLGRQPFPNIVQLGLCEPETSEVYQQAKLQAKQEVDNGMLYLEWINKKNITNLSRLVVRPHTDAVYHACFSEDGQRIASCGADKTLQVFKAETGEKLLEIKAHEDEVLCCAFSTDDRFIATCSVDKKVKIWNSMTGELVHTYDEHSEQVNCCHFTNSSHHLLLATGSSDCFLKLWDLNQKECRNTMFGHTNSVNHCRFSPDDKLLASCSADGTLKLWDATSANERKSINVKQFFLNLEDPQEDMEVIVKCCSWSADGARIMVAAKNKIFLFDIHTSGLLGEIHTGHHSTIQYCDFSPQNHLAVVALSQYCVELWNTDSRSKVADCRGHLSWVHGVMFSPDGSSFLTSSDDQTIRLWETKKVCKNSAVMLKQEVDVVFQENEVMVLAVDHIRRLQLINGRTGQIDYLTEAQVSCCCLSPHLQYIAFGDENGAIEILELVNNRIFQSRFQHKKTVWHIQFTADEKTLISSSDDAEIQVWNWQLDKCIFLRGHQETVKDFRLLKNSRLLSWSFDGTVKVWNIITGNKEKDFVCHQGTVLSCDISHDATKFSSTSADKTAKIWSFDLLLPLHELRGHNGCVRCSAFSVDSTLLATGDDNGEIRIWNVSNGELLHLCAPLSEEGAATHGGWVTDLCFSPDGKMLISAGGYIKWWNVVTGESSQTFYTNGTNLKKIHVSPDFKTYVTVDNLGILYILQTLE
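Medium: Hepes buffer, pH 7.5 / System: biochemical Apaf-1 apoptosome reconstitution / Measured by: Rh110 fluorescence, excitation 480 nm, emission 540 nm / Times: compound with Apaf-1, dATP, procaspase-3 30 min, then 50 min reaction, room temperature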
GSTO1 counter – inhibitors of recombinant GSTO1, primary screen, counter-screen for RBBP9 inhibitor project, biochemical, fluorescence polarization. Glutathione S-transferase omega-1 (Homo sapiens), P78417. activity-based probe fluorescence polarization. inhibition, % at 5.96 µM. actives 1.1% (n = 300,000);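 active = inhibition above the campaign mean inhibition plus 3 SD, cut at about 35% in these data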;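 also: 0% = GSTO1-1 with DMSO and 100% = wells lacking GSTO1-1 enzyme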
Rin1 Abl inh – inhibitors of Rin1-Abl protein binding, primary screen, biochemical, TR-FRET; inhibition, % at 7.35 µM; actives 0.4% (n = 360,000); in the data active = inhibition above about 5%, passing the limit was not always enough
GSTO1 inh conf – GSTO1 inhibitor hit confirmation, counter-screen for RBBP9 inhibitor project, biochemical, fluorescence polarization, triplicate; AID 2176, 2009; recombinant GSTO1, probe fluorescence polarization; shares compounds with GSTO1 counter; actives 54% (n = 2,400); inhibition, % at 5.96 µM;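 active = inhibition above the primary screen's cutoff, its mean inhibition plus 3 SD, cut at about 35% in these data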;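 also: loss of polarization as inhibitors block binding of rhodamine sulfonate ester activity probe; 0% = GSTO1 with DMSO and 100% = wells lacking GSTO1 enzyme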
GSTO1 ABPP inh – inhibitors of purified human GSTO1, late-stage follow-up, biochemical, gel ABPP, SE-Rh probe, percent inhibition; shares compounds with GSTO1 counter; recombinant GSTO1, gel ABPP SE-Rh probe fluorescence; inhibition, % at 1 µM; actives 30% (n = 130); AID 463110, 2010;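 active = inhibition of the enzyme GSTO1 above about 75%, limit read from the data; inactive = inhibition below that limit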
* hit, by the source's call; x = not tested or not shown. This is a sample that favours compounds with a hit; in the whole collection about 2.2% have one here.

SMILES	SUMO HTRF inh	UBC13 polyUb	PAD4 inh	Apaf-1 inh	GSTO1 counter	Rin1 Abl inh	GSTO1 inh conf	others
CCOc1ccc2c(c1)c1nc3ccccc3nc1n2C	19	x	x	x	x	-1	x
Cc1ccc2oc(-c3cccc(NC(=O)Cc4cccs4)c3)nc2c1	15	0	2	-7	3	-2	x
Cn1c(=O)c(NCCc2ccccc2)c2c3c(cccc31)C(=O)c1ccccc1-2	46	-191	151*	5	156*	-16	118*
CCN(c1ccccc1)S(=O)(=O)c1ccc(Cl)c(NC(=O)COC(=O)c2cc(O)c3ccccc3c2O)c1	57	-28	26*	48*	51*	x	27
CC1=NN(c2ccccc2)C(=O)C1N=Nc1ccc(C)cc1 (centres undefined)	7	-7	0	-9	2	x	x
CN(CC(=O)Nc1cccc(F)c1)C(=O)C1CC(=O)N(Cc2ccccc2)C1 (centres undefined)	4	-1	5	-4	1	1	x
O=S(=O)(O)c1cccc2c(N=Nc3ccc(O)c4ncccc34)cccc12	90*	x	6	x	65*	15*	63*
Oc1ccc(-c2csc(-c3cccnc3)n2)cc1O	2	3	5	-11	59*	2	6
COc1ccc(NC(=O)Cc2nnc(SCC(=O)NC3CCCC3)n2C)cc1	7	-2	1	0	3	-1	x
CC1=CC(C)(C)N(C(=O)CCl)c2ccccc21	21	-2	4	9	65*	-1	58*	GSTO1 ABPP inh=31
O=Nc1ccc(O)c2ncccc12	7	-13	-10	35	69*	-1	14
Cc1ccc(NC(=O)/C(C#N)=C(\N)C(Cl)(Cl)Cl)nc1	17	-1	10	3	47*	1	76*
Cc1noc(C)c1NC(=O)N(C)C[C@H]1Oc2ccc(NC(=O)C3CC3)cc2C(=O)N([C@H](C)CO)C[C@@H]1C	x	3	2	12	x	4	x
CC(C)(C)C(=O)NC(c1ccccc1)c1c(O)ccc2ccccc12 (centres undefined)	1	3	-5	19	53*	2	6
O=C(CCl)N1N=C(c2ccco2)CC1c1cccs1 (centres undefined)	10	x	0	x	85*	-4	99*
CCCCCc1cc(=O)oc2c(C(CCN3CCN(c4ccccc4)CC3)c3ccc4c(c3)OCO4)c(OC)cc(OC)c12 (centres undefined)	-9	16	3	25	3	0	x
CC(OC(=O)c1cc(O)c2ccccc2c1O)C(=O)Nc1ccc(C(N)=O)cc1 (centres undefined)	x	-30	2	49*	48*	1	56*
COc1cccc(N=Nc2ccc(O)c3ncccc23)c1	-113	-135	-10	35	39*	6	1
COc1ccc(NC(=O)CSc2nnc(-c3ccco3)c(-c3ccco3)n2)cc1OC	18	-20	-7	18	14	-2	x
COc1cc2cccc(OC)c(=O)c2c(O)c1OC	8	-20	3	1	0	-4	x
CC(=O)N1N=C(c2ccco2)CC1c1cccs1 (centres undefined)	14	0	-3	2	4	1	x
O=c1[nH]c(CCl)nc2cc(-c3ccc(F)cc3)sc12	3	0	-1	16	97*	0	94*	GSTO1 ABPP inh=82*
CSc1ccc(CN2CCC2(C)C(=O)Nc2cnc3ccccc3c2)cc1 (centres undefined)	x	x	x	x	x	-6	x
COc1ccc(OC)c(Nc2nnc(C)c(=O)[nH]2)c1	7	-6	0	6	3	x	x
COCCN(CC(=O)Nc1ccccc1C(F)(F)F)C(=O)/C=C/c1ccc2ccccc2n1	x	-7	2	13	x	0	x
SMILES	SUMO HTRF inh	UBC13 polyUb	PAD4 inh	Apaf-1 inh	GSTO1 counter	Rin1 Abl inh	GSTO1 inh conf	others
C/C(=N\NS(=O)(=O)c1ccc(C)c([N+](=O)[O-])c1)c1cc2ccccc2o1	17	-15	3	14	2	-4	x
CN1C(=O)N(C)C2(c3ccccc3)NC(=O)NC12c1ccccc1 (centres undefined)	19	-1	-4	0	-5	-2	x
C[C@H](CO)N1C[C@H](C)[C@@H](CN(C)C(=O)c2cnccn2)Oc2cc(C#CCC3CCCC3)ccc2S1(=O)=O	x	x	x	x	x	-1	x
O=C(/C=C/c1ccc(O)c(O)c1)NC(=O)c1ccccc1O	-3	-16	1	-9	55*	-2	32
Cc1ccc(NC(=O)COC(=O)CCc2ccc(S(=O)(=O)N3CCOCC3)cc2)cc1F	-11	4	-4	7	40*	0	4
O=C(NCc1ccc(F)cc1)c1cc(C2CCCCN2S(=O)(=O)c2ccccc2)on1 (centres undefined)	x	x	x	x	x	4	x
Cc1ccc(S(=O)(=O)N(C(=O)c2ccncc2)c2ccc(OC(=O)c3ccncc3)c3ccccc23)c(C)c1	1	0	-18	18	55*	2	9
COc1ccc2c(c1)CCN(C(=O)CCl)C2C1C(=O)CCCC1=O (centres undefined)	8	-3	1	-8	40*	1	81*	GSTO1 ABPP inh=35
O=C(NC1(C(F)(F)F)Oc2ccccc2O1)N1CCCC1	-12	8	1	8	48*	-3	1
Cc1ccc(O)c(O)c1	x	7	6	-4	55*	x	3
Oc1ccc(C2CNCc3sccc32)cc1O (centres undefined)	x	4	4	1	49*	6	7
C/C(=N\NS(=O)(=O)c1ccc(Cl)c([N+](=O)[O-])c1)c1cc2ccccc2o1	17	-9	4	2	40*	-4	14
Cc1c(Cl)cc(C(C)C)c(O)c1CN1CCOCC1	x	x	x	x	x	3	x
Nc1c(C(=O)NCc2ccco2)sc2nc3c(cc12)C(=O)CCC3	28	-18	-6	-1	47*	-4	23
O=C(CNC(=O)c1ccco1)N=Nc1c(O)[nH]c2ccc([N+](=O)[O-])cc12	2	-15	-7	5	50*	-3	62*
Cc1cnc(CNC(=O)c2csc(COCCO)n2)cn1	x	x	x	x	x	1	x

Bioassay records as filed in PubChem.
